# Calls of active or inactive are those of the source. The rule behind the calls is not given here.
# Columns and labels:
# [1] = target: Platelet-derived growth factor receptor alpha (Homo sapiens) (UniProt P16234); experiment: Inhibition of PDGFRalpha phosphorylation at Y849 in human GISTT1 cells up to 10 uM after 2 hrs by Western blot analysis; assay type: cell-based
# Method in brief: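 Cells were washed in cold PBS, lysed in RIPA and immunoblotted for phospho and total proteins, including pPDGFRα Y849/PDGFRβ Y857 and β-actin.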
# [2] = target: Mast/stem cell growth factor receptor Kit (Homo sapiens) (UniProt P10721); experiment: Inhibition of cKIT in human GIST48B cells assessed as suppression of ERK phosphorylation at T202/Y204 up to 10 uM after 2 hrs by Western blot analysis; assay type: cell-based
# GIST882 = experiment: Induction of apoptosis in human GIST882 cells assessed as caspase 3 cleavage up to 3 uM after 72 hrs by Western blot analysis; assay type: functional, cell-based
# GIST48B = experiment: Induction of apoptosis in human GIST48B cells assessed as PARP cleavage up to 3 uM after 72 hrs by Western blot analysis; assay type: functional, cell-based
# [3] = Apparent volume of distribution in Sprague-Dawley rat plasma at 1 mg/kg, iv; assay type: ADME, organism-based; conditions: read-out: Vz
# Method in brief: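 Male Sprague-Dawley rats, 8 weeks old, fasted overnight, dosed iv or orally. Formulation was 5% DMSO/40% PEG400/55% saline at 1 mg/mL. Blood (~0.2 mL) was drawn from the jugular vein into heparin. Sampling: iv at 1 min to 8 h; oral at 5 min to 24 h. Plasma was separated by centrifugation at 2−8 °C and stored at −80 °C.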
# [4] = target: Mast/stem cell growth factor receptor Kit (Homo sapiens) (UniProt P10721); experiment: Inhibition of Tel-fused cKIT (unknown origin) transfected in mouse BAF3 cells assessed as decrease in cell proliferation after 72 hrs by celltiter-glo/CCK8 assay; assay type: cell-based
# Method in brief: (§1)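 Cells were seeded at 1 to 3 × 10⁴ cells/mL with serial compound concentrations and incubated 72 h at 37 °C, 5% CO₂. Viability was read by CellTiter-Glo luminescence or CCK-8 absorbance (450/655 nm). GI50 values are from triplicate testing. GIST-T1 and CHO were grown in DMEM/10% FBS; GIST-882, GIST-48B and MV4-11 in IMDM/10% FBS; other lines in RPMI 1640/10% FBS.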
# [5] = tested on: Mast/stem cell growth factor receptor Kit (Homo sapiens), P10721 [V559D]; experiment: Inhibition of Tel-fused cKIT V559D mutant (unknown origin) transfected in mouse BAF3 cells assessed as decrease in cell proliferation after 72 hrs by celltiter-glo/CCK8 assay; assay type: cell-based
# Method in brief: (§2)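 Stable BaF3 lines made by retroviral transduction with mutagenized TEL-KIT MSCV vectors, puromycin selection 48 h, then gradual IL-3 withdrawal until IL-3-independent; grown in RPMI 1640 with 10% FBS. Cells at 1 to 3 × 10⁴ cells/mL exposed to a concentration series for 72 h; viability read by CellTiter-Glo luminescence or CCK-8 absorbance (450/655 nm); GI50 from triplicate testing.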
# [6] = tested on: Mast/stem cell growth factor receptor Kit (Homo sapiens), P10721 [D816V]; experiment: Inhibition of Tel-fused cKIT D816V mutant (unknown origin) transfected in mouse BAF3 cells assessed as decrease in cell proliferation after 72 hrs by celltiter-glo/CCK8 assay; assay type: cell-based; method in brief: as §2
# MV4-11 = experiment: Antiproliferative activity against FLT3-ITD dependent human MV4-11 cells assessed as reduction in cell viability after 72 hrs by celltiter-glo/CCK8 assay; assay type: functional; conditions: MV4-11, 72 h; method in brief: as §1
# [7] = Antiproliferative activity against human U937 cells assessed as reduction in cell viability after 72 hrs by celltiter-glo/CCK8 assay; assay type: functional; conditions: U-937, 72 h; method in brief: as §1
# [8] = Antiproliferative activity against CHL cells assessed as reduction in cell viability after 72 hrs by celltiter-glo/CCK8 assay; assay type: cell-based, Cricetulus griseus; conditions: chinese hamster; method in brief: as §1
# Chain of Mast/stem cell growth factor receptor Kit (Homo sapiens) (P10721 whole entry, the tested form may be a part): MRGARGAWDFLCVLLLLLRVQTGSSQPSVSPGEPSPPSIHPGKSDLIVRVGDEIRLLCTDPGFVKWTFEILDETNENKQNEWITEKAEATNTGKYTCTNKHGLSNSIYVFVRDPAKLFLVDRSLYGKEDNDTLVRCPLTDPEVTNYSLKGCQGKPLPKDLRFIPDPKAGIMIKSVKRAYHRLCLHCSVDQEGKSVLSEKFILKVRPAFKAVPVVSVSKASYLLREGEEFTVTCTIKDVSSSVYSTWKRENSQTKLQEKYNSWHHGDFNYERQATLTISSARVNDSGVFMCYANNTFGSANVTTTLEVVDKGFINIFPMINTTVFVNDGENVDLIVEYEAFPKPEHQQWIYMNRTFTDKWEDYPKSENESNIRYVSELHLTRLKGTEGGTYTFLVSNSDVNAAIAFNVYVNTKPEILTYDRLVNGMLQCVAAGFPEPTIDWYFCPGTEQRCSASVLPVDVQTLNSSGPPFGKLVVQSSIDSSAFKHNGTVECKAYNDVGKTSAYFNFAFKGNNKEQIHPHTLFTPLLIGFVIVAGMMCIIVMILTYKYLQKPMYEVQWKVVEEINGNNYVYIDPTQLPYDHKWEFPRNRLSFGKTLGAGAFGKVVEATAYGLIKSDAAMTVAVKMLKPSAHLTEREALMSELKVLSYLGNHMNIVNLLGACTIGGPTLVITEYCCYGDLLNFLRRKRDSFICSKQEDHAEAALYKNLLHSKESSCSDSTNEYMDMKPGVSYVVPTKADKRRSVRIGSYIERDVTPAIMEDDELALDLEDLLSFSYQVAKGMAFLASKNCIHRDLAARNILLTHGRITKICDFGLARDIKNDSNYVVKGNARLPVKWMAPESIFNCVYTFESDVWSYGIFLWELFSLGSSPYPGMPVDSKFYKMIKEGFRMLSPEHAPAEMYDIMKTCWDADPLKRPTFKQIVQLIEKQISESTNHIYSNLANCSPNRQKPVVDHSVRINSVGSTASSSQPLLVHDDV
# Chain of Mast/stem cell growth factor receptor Kit (Homo sapiens), P10721 [D816V] (P10721 whole entry D816V, the tested form may be a part): as the sequence (P10721 whole entry, the tested form may be a part) above, with D816V counted along it
# Chain of Mast/stem cell growth factor receptor Kit (Homo sapiens), P10721 [V559D] (P10721 whole entry V559D, the tested form may be a part): as the sequence (P10721 whole entry, the tested form may be a part) above, with V559D counted along it
# Chain of Platelet-derived growth factor receptor alpha (Homo sapiens) (P16234 whole entry): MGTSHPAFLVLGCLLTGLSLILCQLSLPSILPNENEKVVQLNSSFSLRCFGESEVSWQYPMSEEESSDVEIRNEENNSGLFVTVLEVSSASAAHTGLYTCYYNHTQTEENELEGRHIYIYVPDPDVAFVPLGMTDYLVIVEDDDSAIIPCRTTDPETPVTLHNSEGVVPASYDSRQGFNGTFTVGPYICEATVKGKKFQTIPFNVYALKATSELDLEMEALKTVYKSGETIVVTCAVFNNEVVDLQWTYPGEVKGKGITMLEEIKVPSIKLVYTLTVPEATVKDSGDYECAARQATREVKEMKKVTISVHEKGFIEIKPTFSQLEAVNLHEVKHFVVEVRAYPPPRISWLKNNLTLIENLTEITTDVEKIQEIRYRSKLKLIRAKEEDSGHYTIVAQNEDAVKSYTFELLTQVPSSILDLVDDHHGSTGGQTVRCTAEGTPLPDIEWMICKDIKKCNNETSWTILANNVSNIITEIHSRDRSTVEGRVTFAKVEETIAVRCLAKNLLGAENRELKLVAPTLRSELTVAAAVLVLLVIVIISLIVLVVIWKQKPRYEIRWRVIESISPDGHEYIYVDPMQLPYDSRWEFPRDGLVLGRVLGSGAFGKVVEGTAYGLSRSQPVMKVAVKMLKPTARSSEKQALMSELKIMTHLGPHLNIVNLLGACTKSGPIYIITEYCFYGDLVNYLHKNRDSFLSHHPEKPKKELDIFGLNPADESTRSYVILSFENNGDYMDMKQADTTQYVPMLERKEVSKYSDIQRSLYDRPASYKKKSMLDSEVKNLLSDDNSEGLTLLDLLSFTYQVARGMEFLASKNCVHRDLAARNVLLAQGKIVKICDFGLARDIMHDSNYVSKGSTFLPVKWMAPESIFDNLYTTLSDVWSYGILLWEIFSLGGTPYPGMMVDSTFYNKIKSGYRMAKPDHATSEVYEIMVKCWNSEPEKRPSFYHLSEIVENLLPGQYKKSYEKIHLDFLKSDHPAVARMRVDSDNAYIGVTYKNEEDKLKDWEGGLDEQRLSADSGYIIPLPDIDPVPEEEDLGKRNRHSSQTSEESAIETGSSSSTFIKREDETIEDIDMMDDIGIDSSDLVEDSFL
smiles,measurement,setting,value
Cc1ccc(NC(=O)c2cccc(C(F)(F)F)c2)cc1OC1CCN(C(=O)c2ccncc2)CC1,inhibition,[1],Active
same,inhibition,[2],inactive
same,Activity,GIST882,Active
same,Activity,GIST48B,inactive
same,Vd,[3],3.22 L/kg
same,GI50,[4],190 nM
same,GI50,[5],40 nM
same,GI50,[6],> 10 µM
same,GI50,MV4-11,> 10 µM
same,GI50,[7],> 10 µM
same,GI50 at 72 h,[8],> 10 µM
